Results from ChEMBL document CHEMBL1687893 (Eur J Med Chem, 2011).

Key:
[1] = tested on: MCF7; experiment: Cytotoxicity against human MCF7 cells assessed as growth inhibition after 72 hrs; settings: MCF7, 72 h
[2] = tested on: MDA-MB-231; experiment: Cytotoxicity against human MDA-MB-231 cells assessed as growth inhibition after 72 hrs; settings: MDA-MB-231, 72 h
[3] = tested on: Mus musculus; experiment: Antiinflammatory activity against xylene-induced ear edema in Kunming mouse assessed as reduction in ear swelling weight at 100 mg, ip administered 2 hrs post challenge measured after 30 mins; assay type: functional
How it was run: (§1)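 Male Kunming mice (~20 g), fasted 12 h, groups of 6. Compound given i.p.; 30 min later 0.015 mL xylene applied to front and back surfaces of right ear, left ear as control. Killed 2 h after xylene; 7 mm circular ear sections weighed and measured. Swelling taken as weight and thickness over untreated left ear. Mean ± S, one-way ANOVA.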

[4] = tested on: Mus musculus; experiment: Antiinflammatory activity against xylene-induced ear edema in Kunming mouse assessed as reduction in ear swelling thickness at 100 mg, ip administered 2 hrs post challenge measured after 30 mins; assay type: functional
How it was run: as §1

[5] = target: Prostaglandin G/H synthase 2 (Homo sapiens) (UniProt P35354); experiment: Inhibition of human COX-2 at 10 uM by ELISA relative to licofelone
[6] = target: Prostaglandin G/H synthase 1 (Ovis aries) (UniProt P05979); experiment: Inhibition of ovine COX-1 at 10 uM by ELISA relative to licofelone
[7] = tested on: MCF7; experiment: Antiproliferative activity against human MCF-7 cells at 0.63 uM to 10 uM after 20 to 140 hrs; assay type: functional, cell-based; settings: TDE = time-dependent effect
How it was run: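 MCF-7 cells in DMEM with 5% FBS, seeded at 7500 cells/mL and grown 3 days before compound addition. Exposed to a range of concentrations for up to 144 h. Biomass measured by glutaraldehyde fixation, crystal violet staining, ethanol extraction and absorbance at 590 nm. Expressed as corrected T/C % = (T−C0)/(C−C0)·100.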

Row | SMILES | IC50 [1] | IC50 [2] | inhibition (INH) [3] | inhibition (INH) [4] | inhibition [5] | inhibition [6] | Activity [7]
1 | Cc1cccc(C(=O)OCC(=O)c2c(-c3ccc(Cl)cc3)c(-c3ccccc3)c3n2CC(C)(C)C3)c1 | 3.8 µM | > 50 µM | 17.5% | 50.7% | – | – | –
2 | COc1ccccc1C(=O)OCC(=O)c1c(-c2ccc(Cl)cc2)c(-c2ccccc2)c2n1CC(C)(C)C2 | 4.5 µM | > 50 µM | 31.6% | 18.1% | – | – | –
3 | Cc1ccccc1C(=O)OCC(=O)c1c(-c2ccc(Cl)cc2)c(-c2ccccc2)c2n1CC(C)(C)C2 | 6.2 µM | 12.9 µM | 12.3% | 34.1% | – | – | –
4 | Cc1ccc(-c2cc(C(F)(F)F)nn2-c2ccc(S(N)(=O)=O)cc2)cc1 [CELECOXIB] | – | – | 46.3% | 47.9% | – | – | –
5 | CC(=O)OCC(=O)c1c(-c2ccc(Cl)cc2)c(-c2ccccc2)c2n1CC(C)(C)C2 | 2.5 µM | 4.4 µM | 19.3% | 37% | 9% | 11% | –
6 | CCC(=O)OCC(=O)c1c(-c2ccc(Cl)cc2)c(-c2ccccc2)c2n1CC(C)(C)C2 | 1.7 µM | 3.1 µM | 3.5% | 12.3% | 9% | 11% | tde
7 | CC1(C)Cc2c(-c3ccccc3)c(-c3ccc(Cl)cc3)c(C(=O)COC(=O)Cc3ccccc3)n2C1 | 4.7 µM | > 50 µM | 26.3% | 35.8% | – | – | –
8 | CC1(C)Cc2c(-c3ccccc3)c(-c3ccc(Cl)cc3)c(C(=O)COC(=O)c3ccc([N+](=O)[O-])cc3)n2C1 | 4.8 µM | 7.3 µM | 1.8% | 6.5% | – | – | –
9 | CC1(C)Cc2c(-c3ccccc3)c(-c3ccc(Cl)cc3)c(C(=O)COC(=O)c3ccccc3O)n2C1 | 8.2 µM | > 50 µM | 31.6% | 14.5% | – | – | –
10 | CC1(C)Cc2c(-c3ccccc3)c(-c3ccc(Cl)cc3)cn2C1 | 5.6 µM | 19.7 µM | – | – | – | – | –
11 | Cc1ccc(C(=O)OCC(=O)c2c(-c3ccc(Cl)cc3)c(-c3ccccc3)c3n2CC(C)(C)C3)cc1 | > 50 µM | > 50 µM | 22.8% | 21% | – | – | –
12 | CCC(=O)c1c(-c2ccc(Cl)cc2)c(-c2ccccc2)c2n1CC(C)(C)C2 | 8.7 µM | 19.2 µM | 24.6% | 22.5% | 9% | 11% | –
13 | CC1(C)Cc2c(-c3ccccc3)c(-c3ccc(Cl)cc3)c(C(=O)COC=O)n2C1 | 1.5 µM | 1.8 µM | 19.3% | 20.3% | 9% | 11% | tde
